pIC50: −log10 of the molar value. Calls of active or inactive are those of the source. The rule behind the calls is not given here.

Experiment [1] in a line: Effect on gamma irradiation-induced TBARS formation in liposomes at 50 uM. The format is functional. The method in brief: (§1)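 Liposomal suspensions, N2O/O2-purged, pH 7.4 phosphate buffer, exposed to a constant 280 Gy γ-dose (Fricke dosimetry). Peroxidation followed as TBARS with compound at 0.025–0.150 mM. IC50 is the concentration giving 50% inhibition of lipid peroxidation.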

The nature of experiment [2]: Glutathione peroxidase activity assessed by GSH-GSSG coupled assay. The format is functional. The procedure, abridged: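 GPx-like activity measured by GSH–GSSG coupled assay: glutathione reductase 0.3 U/ml, NADPH 0.25 mM, GSH 0.5–6 mM, compound 0.025 mM (in methanol, 2% in buffer), H2O2 1 mM substrate. NADPH loss at 340 nm fitted to an exponential; initial rates from ε 6220 M-1 cm-1, corrected for uncatalysed H2O2–GSH reaction. Km and Vmax from Lineweaver–Burk plots.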

Experiment [3] is described as follows: Inhibition of gamma radiation-induced lipid peroxidation in liposomes. The format is functional. The procedure, abridged:
as §1

Experiment [4] is described as follows: Inhibition of horseradish peroxidase by spectrophotometric method. More on the design: species or system Armoracia rusticana. The procedure, abridged: (§2)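 HRP (70 nM) with ABTS2- as substrate, with or without selenium compound at 0.06–0.1 mM. Reaction started by adding H2O2. Initial rates taken from the absorbance change at 645 nm (ABTS radical cation). Activity without compound set to 100%.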

The nature of experiment [5]: Antioxidant activity assessed by singlet oxygen quenching ability. The format is functional.
Experiment [6] in a line: Inhibition of gamma radiation-induced lipid peroxidation in liposomes at 200 uM. The format is functional.
Experiment [7] in a line: Antioxidant activity assessed by singlet oxygen quenching ability at 1mM. The format is functional.
Another experiment deals with Armoracia rusticana. The experiment in a line: Inhibition of horseradish peroxidase at 100 uM. The method in brief: as §2

As for `O=c1c2ccccc2[se]n1-c1ccccc1` [EBSELEN], the result in experiment [1] and in experiment [5] was Active. For the same molecule, the Km in experiment [2] turned out to be 13.2 mM. Further, the negative-log IC50 (pIC50) in experiment [3] is 4.60; in experiment [4], 4.77.
The molecule `O=C(Nc1ccccc1)c1ccccc1[Se][Se]c1ccccc1C(=O)Nc1ccccc1` [EBSELEN DISELENIDE] showed an inhibition in experiment [6] of 19%. Moreover, in experiment [1] (Liposome), the result was Active. The outcome in experiment [7] was inactive. In experiment [4], the negative-log IC50 (pIC50) was 4.30.
In the experiment with Armoracia rusticana, `C[Se]c1ccccc1C(=O)Nc1ccccc1` displayed an inhibition of 25.5%. The result in experiment [1] (Liposome) and in experiment [5] was Active. In experiment [2], the Michaelis constant (Km) turned out to be 5.25 mM. In addition, the pIC50 in experiment [3] was 4.00; in experiment [4], < 4.00.
`O=C(Nc1ccccc1)c1ccccc1[Se]Cc1ccccc1` came in with an inhibition in the experiment on Armoracia rusticana of 33.1%. In addition, the result in experiment [1] (Liposome) and in experiment [5] was Active. The Km in experiment [2] came to 2.2 mM. The negative-log IC50 (pIC50) was 4.12 in experiment [3] and < 4.00 in experiment [4].
Turning to `O=C(Nc1ccccc1)c1ccccc1[Te][Te]c1ccccc1C(=O)Nc1ccccc1` [EBSELEN DITELLURIDE], the outcome in experiment [1] (Liposome) and in experiment [5] was Active. In addition, the Km in experiment [2] turned out to be 2.3 mM. Also, the figures for the pIC50 in experiment [3] and in experiment [4] were 3.76 and 4.76, respectively.

One may read the Km as the concentration of substrate that gives half-maximal velocity. For orientation: pIC50 means the IC50 on a negative log10 scale, so that one unit is a factor of ten. The term inhibition denotes the change of the read-out against control, counted positive when it falls. A low value points to a weak effect.

Source of the values: ChEMBL document CHEMBL1137246, “Horseradish peroxidase inhibition and antioxidant activity of ebselen and related organoselenium compounds” (Bioorg Med Chem Lett, 2006).
